Measured values collected from several papers.
Protocols differ between the studies behind these lines. ≈ marks a conversion by molar mass, not a printed value.

| SMILES | target or system | assay | test system | conditions | quantity | result |
| --- | --- | --- | --- | --- | --- | --- |
| CN1CCN(c2ccc(-c3ccc4c(Nc5cnccn5)cnnc4c3)cc2)CC1 | Trypanosoma cruzi | parasite growth | C2C12 | intracellular, amastigote | EC50 | > 10 µM |
| O=C(NCc1cn(Cc2ccc(Br)cc2)nn1)Nc1ccc(Cl)cc1 | Huh-7 | cell growth or viability, CCK-8 | – | 50 µM, 48 h | viability | 88.2% |
| COc1cc(C=O)ccc1OC1=C(Cl)C(=O)c2ccccc2C1=O | Alternaria alternata | microbial growth, broth dilution | – | – | MIC | 12 µg/mL (≈ 35 µM) |
| Cc1ccc(Nc2cnnc3ccc(-c4ccc(N5CCN(C)CC5)cc4)cc23)cn1 | Trypanosoma cruzi | parasite growth | C2C12 | intracellular, amastigote | EC50 | 3.3 µM |
| O=C(Cn1ccnc1[N+](=O)[O-])NCc1ccccc1 | Trypanosoma cruzi | parasite growth | Vero, TULAHUEN | 72 h, intracellular, amastigote | IC50 | 2.23 µM |
| COc1ccc(Nc2cnnc3cc(-c4cnc(N5CCCN(C)CC5)nc4)ccc23)cc1Cl | Trypanosoma cruzi | parasite growth | C2C12 | intracellular, amastigote | EC50 | 2 µM |
| O=C(Cn1ccnc1[N+](=O)[O-])NCc1ccccc1 | Trypanosoma cruzi | parasite growth | – | 72 h, epimastigote | IC50 | 1.57 µg/mL |
| Cc1ccc(Nc2cnnc3cc(-c4ccc(N5CCN(C)CC5)cc4)ccc23)cn1 | Trypanosoma cruzi | parasite growth | C2C12 | intracellular, amastigote | EC50 | 1.3 µM |
| COc1ccc(NC(=O)NCc2cn(Cc3ccc(Cl)cc3)nn2)cc1 | Huh-7 | cell growth or viability, CCK-8 | – | 50 µM, 72 h | viability | 99% |
| O=C(Nc1ccc(Cl)cc1)Nc1ccc(-c2cn(Cc3ccc(Cl)cc3)nn2)cc1 | Huh-7 | cell growth or viability, CCK-8 | – | 50 µM, 48 h | viability | 83.6% |
| COc1ccc(NC(=O)Nc2cccc(-c3cn(Cc4ccc(Cl)cc4)nn3)c2)cc1 | Huh-7 | cell growth or viability, CCK-8 | – | 50 µM, 48 h | viability | 67.1% |
| O=C(Nc1ccc(-c2cn(Cc3ccc(Cl)cc3)nn2)cc1)Nc1ccccc1Br | Huh-7 | cell growth or viability, CCK-8 | – | 50 µM, 72 h | viability | 87.2% |
| CN1CCN(c2ccc(-c3ccc4c(Nc5ncccn5)cnnc4c3)cc2)CC1 | Trypanosoma cruzi | parasite growth | C2C12 | intracellular, amastigote | EC50 | 2.6 µM |
| O=C(NCc1cn(Cc2cccc(Cl)c2)nn1)Nc1ccc(Cl)cc1 | Huh-7 | cell growth or viability, CCK-8 | – | 50 µM, 72 h | viability | 82.2% |
| COc1ccc(NC(=O)Nc2cccc(-c3cn(Cc4cccc(Cl)c4)nn3)c2)cc1 | Huh-7 | cell growth or viability, CCK-8 | – | 50 µM, 48 h | viability | 65.5% |
| COc1ccc(Nc2cnnc3ccc(-c4cnc(N5CCN(C)CC5)nc4)cc23)cc1Cl | Trypanosoma cruzi | parasite growth | C2C12 | intracellular, amastigote | EC50 | 5.7 µM |
| Cc1ccccc1Cn1cc(-c2cccc(NC(=O)Nc3ccc(F)cc3)c2)nn1 | Huh-7 | cell growth or viability, CCK-8 | – | 50 µM, 48 h | viability | 46% |
| Cc1ccc(Nc2cnnc3ccc(-c4ccc(N5CCCN(C)CC5)cc4)cc23)cn1 | Trypanosoma cruzi | parasite growth | C2C12 | intracellular, amastigote | EC50 | 6.1 µM |
| COc1ccc(NC(=O)NCc2cn(Cc3ccc(Br)cc3)nn2)cc1 | Huh-7 | cell growth or viability, CCK-8 | – | 50 µM, 48 h | viability | 87.2% |
| O=C(NCc1cn(Cc2ccc(Br)cc2)nn1)Nc1ccccc1Br | Huh-7 | cell growth or viability, CCK-8 | – | 50 µM, 48 h | viability | 61.2% |
| COc1ccc(NC(=O)Nc2ccc(-c3cn(Cc4cccc(Cl)c4)nn3)cc2)cc1 | Huh-7 | cell growth or viability, CCK-8 | – | 50 µM, 72 h | viability | 82.5% |
| O=C(Nc1ccc(Cl)cc1)Nc1cccc(-c2cn(Cc3ccc(Cl)cc3)nn2)c1 | Huh-7 | cell growth or viability, CCK-8 | – | 50 µM, 72 h | viability | 15.6% |
| COc1ccc(NC(=O)NCc2cn(Cc3ccc(C)cc3)nn2)cc1 | Huh-7 | cell growth or viability, CCK-8 | – | 72 h | IC50 | > 50 µM |
| O=C(Nc1ccc(Cl)cc1)Nc1ccc(-c2cn(Cc3ccc(Br)cc3)nn2)cc1 | Huh-7 | cell growth or viability, CCK-8 | – | 50 µM, 48 h | viability | 98.4% |
